The source made the active and inactive calls. The calls are words filed in the database; no cut-off is given here.
How the values were obtained:
[1] = target: Protein kinase C (PKC); assay: Agonist activity at Protein kinase C in human U1 cells infected with HIV-1 NL4-3 assessed as induction of HIV-1 p24 production after 72 hrs by ELISA; assay type: cell-based
Summary of the method: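 Latency model: U1 cells (2 × 10^5 cells/mL) incubated with a range of compound concentrations at 37 °C for 72 h. p24 in the supernatant measured by ELISA. EC50 is the concentration giving 50% of maximal p24 induction, from nonlinear regression.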

[2] = Half-life in Sprague-Dawley rat plasma at 0.05 mM measured up to 24 hrs by LCMS analysis; assay type: ADME, cell-free; conditions: 50 µM
Summary of the method: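 Sprague Dawley rat plasma (sodium heparin) prewarmed 10 min at 37 °C. Compound added from 5 mM DMSO stock to a final 0.05 mM. Samples taken at 0, 0.5, 1, 2, 4, 6, 10 and 24 h, deproteinized with 2 volumes MeOH, centrifuged and filtered. Analysis by LCMS (C18, isocratic, ESI). Mean of three independent experiments.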

[3] = system: MT4; assay: Cytotoxicity against human MT4 cells measured after 3 days by CytoTox-Glo assay; assay type: cell-based; conditions: mt4, 72 h
Summary of the method: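 MT4 cells cultured with a range of compound concentrations for 3 days. Viability by CytoTox-Glo, run per the manufacturer's protocol. CC50 is the concentration causing a 50% drop in viability.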

[4] = Agonist activity at Protein kinase C in human MT4 cells infected with HIV-1 NL4-3 assessed as inhibition of viral replication measured on day 3 post-infection by Nano-Glo luciferase assay
[5] = system: Human immunodeficiency virus 1; assay: Antiviral activity against HIV 1 NL4-3 infected in human MT4 cells assessed as inhibition of replication treated 48 hrs post infection and measured on day 4 post infection by ELISA; assay type: functional; conditions: Human immunodeficiency virus 1, NL4-3, MT4
[6] = target: Protein kinase C beta type (Homo sapiens) (UniProt P05771); assay: Agonist activity at Protein kinase C beta in human MT4 cells infected with HIV-1 NL4-3 assessed as inhibition of viral replication at 0.6 nM measured on day 3 post-infection by Nano-Glo luciferase assay relative to control; assay type: cell-based
Summary of the method: (§1)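 Multicycle replication: MT4 cells (1 × 10^5 cells/mL) infected with HIV-1 NL4-3 NanoLuc-sec, 50 TCID50/well, with 0.6 nM or 2 nM PKC agonist, with or without enzastaurin at 0, 1/3 or 1 μM. Supernatant luciferase (Nano-Glo) read on day 3 post infection. Replication expressed relative to the no-compound control (100%). Duplicate assay.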

[7] = target: Protein kinase C beta type (Homo sapiens) (UniProt P05771); assay: Agonist activity at Protein kinase C beta in human MT4 cells infected with HIV-1 NL4-3 assessed as inhibition of viral replication at 0.6 nM measured on day 3 post-infection in presence of PKCbeta antagonist enzastaurin by Nano-Glo luciferase assay; assay type: cell-based; summary of the method: as §1
[8] = target: Protein kinase C beta type (Homo sapiens) (UniProt P05771); assay: Agonist activity at Protein kinase C beta in human MT4 cells infected with HIV-1 NL4-3 assessed as inhibition of viral replication at 2 nM measured on day 3 post-infection in presence of PKCbeta antagonist enzastaurin by Nano-Glo luciferase assay; assay type: cell-based; summary of the method: as §1

Protein kinase C beta type (Homo sapiens), sequence (P05771 2-671 limits assumed): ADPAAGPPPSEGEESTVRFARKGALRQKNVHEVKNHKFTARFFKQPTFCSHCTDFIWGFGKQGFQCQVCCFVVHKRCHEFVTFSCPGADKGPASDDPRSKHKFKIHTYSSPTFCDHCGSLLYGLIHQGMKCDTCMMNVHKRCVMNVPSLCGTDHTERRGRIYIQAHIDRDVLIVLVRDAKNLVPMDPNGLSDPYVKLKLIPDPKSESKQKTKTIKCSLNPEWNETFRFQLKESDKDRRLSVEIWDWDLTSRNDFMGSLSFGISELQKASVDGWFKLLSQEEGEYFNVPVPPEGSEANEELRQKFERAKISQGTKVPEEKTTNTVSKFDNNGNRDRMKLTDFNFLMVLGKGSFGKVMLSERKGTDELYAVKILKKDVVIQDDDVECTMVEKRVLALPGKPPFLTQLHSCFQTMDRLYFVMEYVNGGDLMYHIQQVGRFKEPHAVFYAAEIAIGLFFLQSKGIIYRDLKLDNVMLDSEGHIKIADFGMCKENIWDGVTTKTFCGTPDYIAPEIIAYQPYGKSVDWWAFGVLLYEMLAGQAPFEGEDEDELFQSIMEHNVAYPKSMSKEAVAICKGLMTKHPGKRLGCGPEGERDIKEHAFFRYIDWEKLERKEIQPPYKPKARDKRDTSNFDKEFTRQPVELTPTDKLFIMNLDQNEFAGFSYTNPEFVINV

SMILES | EC50 [1] [nM] | t1/2 [2] [h] | CC50 [3] [nM] | IC50 [4] [nM] | IC90 [5] [nM] | inhibition [6] [%] | Activity [7] | Activity [8]
C=C(C)[C@]12C[C@@H](COC(=O)c3ccccc3)[C@@]34OC5(O[C@@H]1[C@@H]3[C@@H]1O[C@]1(CO)[C@@H](O)[C@@]1(O)[C@H]4[C@H]([C@H](C)[C@@H]1OC(=O)c1ccccc1)[C@H](C)CCCCCCC5=O)O2 | 0.6 | 21.65 | > 1 | 0.14 |  |  |  | 
C=C(C)[C@]12C[C@@H](COC(C)=O)[C@@]34OC5(O[C@@H]1[C@@H]3[C@@H]1O[C@]1(CO)[C@@H](O)[C@@]1(O)[C@H]4[C@H]([C@H](C)[C@@H]1OC(=O)c1ccccc1)[C@H](C)CCCCCC[C@H]5O)O2 |  |  |  |  | 0.4 |  |  | 
C=C(C)[C@]12C[C@@H](COC(=O)c3ccccc3)[C@@]34OC5(O[C@@H]1[C@@H]3[C@@H]1O[C@]1(CO)[C@@H](O)[C@@]1(O)[C@H]4[C@H]([C@H](C)[C@@H]1OC(=O)c1ccccc1)[C@H](C)CCCCCC[C@H]5O)O2 | 0.19 | 21.77 | > 1 | 0.13 |  | 90 | inactive | 
C=C(C)[C@]12C[C@@H](COC(=O)c3ccccc3)[C@@]34OC5(O[C@@H]1[C@@H]3[C@@H]1O[C@]1(CO)[C@@H](O)[C@@]1(O)[C@H]4[C@H]([C@H](C)[C@@H]1OC(=O)c1ccncc1)[C@H](C)CCCCCC[C@H]5O)O2 | 0.55 |  | > 1 | 0.36 |  |  |  | inactive

Source: ChEMBL document CHEMBL4373700, “Synthesis and Structure-Activity Relationship Correlations of Gnidimacrin Derivatives as Potent HIV-1 Inhibitors and HIV Latency Reversing Agents” (J Med Chem, 2019)
